From ChEMBL document CHEMBL5038578, “Design, Synthesis, and Biological Evaluation of Peptidomimetic Aldehydes as Broad-Spectrum Inhibitors against Enterovirus and SARS-CoV-2” (J Med Chem, 2022)

Columns and labels:
[1] = Inhibition of Human enterovirus 71 3C-like protease expressed in Escherichia coli BL21 (DE3) cells using Dacyl-KTSAVLQSGFRKMEEdans as fluorogenic substrate incubated for 10 mins by FRET assay; parameters: species or system Enterovirus A71
Summary of the method: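 EV71 3Cpro expressed with N-terminal His-SUMO2 tag, tag cut by SENP2, then purified on Ni-NTA, Q-Sepharose and Superdex200. Enzyme at 5 μM final, preincubated 10 min with serial compound dilutions in 25 mM Tris pH 8.0, 150 mM NaCl, 10% glycerol. Fluorescence read at ex 340/em 490 nm. IC50 (mean ± SD, ≥3 experiments) by nonlinear regression.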

Enterovirus A71 = test: Antiviral activity against Human enterovirus 71 BrCr infected in human RD cells assessed as reduction in virus-induced cytopathic effect incubated for 4 days by MTS/PMS assay; type: functional, organism-based; details: Enterovirus A, 96 h
Summary of the method: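 RD cells (2.5 × 10^4/well) adhered overnight, then infected with EV71 BrCr and given serial compound dilutions. Incubated 4 days, until full CPE in virus controls. Viability by MTS/PMS, absorbance at 498 nm after 1–2 h at 37 °C. Normalised to infected and uninfected untreated controls; EC50 by curve fitting.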

[2] = Cytotoxicity against human RD cells assessed as reduction in cell viability measured after 4 days by MTS/PMS assay; type: toxicity, cell-based; details: time 4 day
[3] = Inhibition of SARS-CoV2 3C-like protease expressed in Escherichia coli BL21 (DE3) cells using Mca-AVLQSGFR-Lys(Dnp)-Lys-NH2 as fluorogenic substrate incubated for 10 mins by FRET assay; parameters: species or system Severe acute respiratory syndrome coronavirus 2
SARS-CoV-2 = test: Antiviral activity against SARS Cov-2 infected in Vero E6 cells assessed as reduction in viral RNA replication measured 24 hrs post infection by qRT-PCR analysis; type: functional, organism-based; details: Severe acute respiratory syndrome coronavirus 2, Vero C1008, 24 h
[4] = Cytotoxicity against African green monkey Vero E6 cells assessed as reduction in cell viability incubated for 24 hrs by CCK8 assay; type: toxicity, cell-based, Vero C1008; details: chlorocebus sabaeus
Summary of the method: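 Vero E6 cells (2 × 10^4/well) exposed to graded compound concentrations for 24 h. Relative surviving cell number measured by CCK-8.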

rhinovirus A2 = test: Antiviral activity against wild type Rhinovirus-A02 infected in HeLa cells assessed as reduction in virus-induced cytopathic effect incubated for 3 days by MTS/PMS assay; type: functional, cell-based; details: Rhinovirus A, 72 h
rhinovirus B14 = test: Antiviral activity against wild type Human rhinovirus B14 infected in HeLa cells assessed as reduction in virus-induced cytopathic effect incubated for 3 days by MTS/PMS assay; type: functional, organism-based; details: Rhinovirus B, 72 h
enterovirus D68 = test: Antiviral activity against Human enterovirus 68 infected in HeLa cells assessed as reduction in virus-induced cytopathic effect incubated for 4 days by MTS/PMS assay; type: functional, organism-based; details: Enterovirus D, 96 h
Coxsackievirus A21 = test: Antiviral activity against Human coxsackievirus A21 infected in HeLa cells assessed as reduction in virus-induced cytopathic effect incubated for 3 days by MTS/PMS assay; type: functional, organism-based; details: Enterovirus C, 72 h
Coxsackievirus B3 = test: Antiviral activity against Human coxsackievirus B3 infected in Vero cells assessed as reduction in plaque formation treated 2 hrs post viral infection and measured 3 to 4 days post-infection by Giemsa staining based plaque reduction assay; type: functional, organism-based; details: Enterovirus B

| Structure (SMILES) | IC50 [1] [µM] | EC50 (Enterovirus A71) [µM] | CC50 at 96 h [2] [µM] | IC50 [3] [µM] | EC50 (SARS-CoV-2) [µM] | CC50 at 24 h [4] [µM] | EC50 (rhinovirus A2) [µM] | EC50 (rhinovirus B14) [µM] | EC50 (enterovirus D68) [µM] | EC50 (Coxsackievirus A21) [µM] | EC50 (Coxsackievirus B3) [µM] |
| --- | --- | --- | --- | --- | --- | --- | --- | --- | --- | --- | --- |
| O=C[C@H](C[C@@H]1CCNC1=O)NC(=O)[C@H](Cc1ccccc1)NC(=O)c1ccc2ccc(Br)cc2n1 | 3.22 | 0.094 | 46.2 | 0.24 | 0.35 | 823 |  |  |  |  |  |
| O=C[C@H](C[C@@H]1CCNC1=O)NC(=O)[C@H](Cc1ccccc1)NC(=O)/C=C/c1ccccc1 | 4.57 | 0.1 | > 100 |  |  |  | 6.6 | 1.19 | 0.08 | 1.73 | 15.9 |
| Cc1nc2ccccc2nc1C(=O)N[C@@H](Cc1ccccc1)C(=O)N[C@H](C=O)C[C@@H]1CCNC1=O | 3.04 | 0.37 | > 100 | 0.065 | 0.44 | 603 |  |  |  |  |  |
| O=C[C@H](C[C@@H]1CCNC1=O)NC(=O)[C@H](Cc1ccccc1)NC(=O)c1ccc2c(c1)OCCO2 | 2.21 | 0.3 | > 100 |  |  |  |  |  |  |  |  |
| O=C[C@H](C[C@@H]1CCNC1=O)NC(=O)[C@H](Cc1ccccc1)NC(=O)c1cc2ccccc2o1 | 2.44 | 0.093 | > 100 | 0.08 | 0.49 | > 1000 |  |  |  |  |  |
| O=C[C@H](C[C@@H]1CCNC1=O)NC(=O)[C@H](Cc1ccccc1)NC(=O)c1ccc2c(c1)OCO2 | 1.47 | 0.22 | > 100 | 0.078 | 1.35 | > 1000 |  |  |  |  |  |
| CC(C)[C@H](NC(=O)c1ccc2c(c1)OCCO2)C(=O)N[C@@H](Cc1ccccc1)C(=O)N[C@H](C=O)C[C@@H]1CCNC1=O | 4.04 | 0.44 | > 100 |  |  |  |  |  |  |  |  |
| O=C[C@H](C[C@@H]1CCNC1=O)NC(=O)[C@H](Cc1ccccc1)NC(=O)c1cn2cc(Br)ccc2n1 | 1.62 | 0.36 | > 100 |  |  |  |  |  |  |  |  |
| O=C[C@H](C[C@@H]1CCNC1=O)NC(=O)[C@H](Cc1ccccc1)NC(=O)c1ccc2ccccc2n1 | 13 | 0.12 | > 100 | 0.14 | 0.43 | 627 |  |  |  |  |  |
| COC(=O)/C=C/[C@H](C[C@@H]1CCNC1=O)NC(=O)[C@H](Cc1ccccc1)NC(=O)/C=C/c1ccccc1 | 1.73 | 1.21 | > 100 |  |  |  | 1.68 | 1.65 | 0.1 | 3.62 | 77.7 |
| O=C[C@H](C[C@@H]1CCNC1=O)NC(=O)[C@H](Cc1ccccc1)NC(=O)C1=Cc2cc(Cl)ccc2OC1 | 4.34 | 0.07 | 16.4 | 0.12 | 0.25 | 299 |  |  |  |  |  |
